Experimental data: ChEMBL document CHEMBL3352606, “Oligo-β-(1 → 3)-glucans: impact of thio-bridges on immunostimulating activities and the development of cancer stem cells” (J Med Chem, 2014)
Activity calls are given as the source filed them. The calls are words filed in the database; no cut-off is given here.

Legend:
Mus musculus [1] = species: Mus musculus; assay: Immunostimulation activity in BALB/c mouse assessed as influx of peritoneal macrophages measured 1 to 3 days post compound injection; assay type: functional, organism-based
Mus musculus [2] = assay: Immunostimulation activity in BALB/c mouse assessed as production of IL-2 in conA-stimulated splenocytes at 100 ug, ip by EIA; assay type: functional, organism-based
In short: (§1)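 Purified spleen cells (2 × 10^6/mL in RPMI 1640 with 5% FCS) were cultured for 72 h at 37 °C, 5% CO2; 1 μg Concanavalin A was added to positive-control wells. Supernatants were filtered at 0.45 μm and IL-2 was measured by mouse IL-2 ELISA kit. Mean of three experiments ± SD; PBS-injected mice served as controls.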

[3] = Downregulation of NF-kappaB expression in human Detroit 573 cells at by RT-PCR analysis; assay type: ADME, cell-based
In short: (§2)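 Total RNA was Trizol-extracted from control and treated cells (ZR-75-1 or Detroit 573; 10% heat-inactivated FCS, 37 °C, 5% CO2). 200 ng was taken through one-step RT-PCR: 30 min at 50 °C, 2 min at 95 °C, then 25 cycles with gene-specific annealing and extension. Products were run on 1.0% agarose, normalised to β-actin and quantified by densitometry. Three independent experiments, Student's t test.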

Mus musculus [4] = species: Mus musculus; assay: Immunostimulation activity in BALB/c mouse assessed as stimulation of […] neutrophils measured […] post compound injection; assay type: functional, organism-based
In short: (§3)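 Mice were injected with oligosaccharides 1 or 4 days before. Peritoneal macrophages (1 × 10^7, in RPMI-1640 with 5% FCS) were incubated with HEMA particles, Giemsa-stained and differentially counted; cells with ≥3 particles were scored positive. Peripheral blood was scored the same way, using one heparinised drop from the orbital plexus. Mean of three experiments ± SD.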

Mus musculus [5] = species: Mus musculus; assay: Immunostimulation activity in BALB/c mouse assessed as stimulation of […] neutrophils measured […] in presence of polymyxin B; assay type: functional, organism-based
In short: (§4)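 This is the HEMA-particle phagocytosis assay repeated with 10 μg/mL polymyxin B added to the samples. Peritoneal cells (1 × 10^7, RPMI-1640 with 5% FCS) and heparinised orbital-plexus blood were taken from mice injected with oligosaccharides 1 or 4 days before. Cells were Giemsa-stained, and those carrying ≥3 particles were scored positive.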

[6] = Upregulation of PKC expression in human Detroit 573 cells at by RT-PCR analysis; assay type: ADME, cell-based; in short: as §2
Mus musculus [7] = species: Mus musculus; assay: Immunostimulation activity in BALB/c mouse assessed as stimulation of monocytes measured […] post compound injection in presence of polymyxin B; assay type: functional, organism-based; in short: as §4
ZR-75-1 [8] = assay: Upregulation of PKC expression in human ZR-75-1 cells at by RT-PCR analysis; assay type: functional, cell-based; in short: as §2
ZR-75-1 [9] = assay: Effect on CDC25 expression in human ZR-75-1 cells at by RT-PCR analysis; assay type: functional, cell-based; in short: as §2
ZR-75-1 [10] = assay: Downregulation of CDC42 expression in human ZR-75-1 cells at by RT-PCR analysis; assay type: functional, cell-based; in short: as §2
Mus musculus [11] = species: Mus musculus; assay: Immunostimulation activity in BALB/c mouse assessed as production of IL-2 in splenocytes measured 1 to 3 days post compound injection; assay type: functional, organism-based; in short: as §1
Mus musculus [12] = species: Mus musculus; assay: Immunostimulation activity in BALB/c mouse assessed as stimulation of monocytes measured […] post compound injection; assay type: functional, organism-based; in short: as §3
Mus musculus [13] = species: Mus musculus; assay: Immunostimulation activity in BALB/c mouse assessed as stimulation of peritoneal macrophages measured […] post compound injection; assay type: functional, organism-based; in short: as §3
Mus musculus [14] = assay: Immunostimulation activity in BALB/c mouse assessed as production of TNF-alpha in peripheral blood at 100 ug, ip by EIA; assay type: functional, organism-based
In short: (§5)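 BALB/c mice received 100 μg oligosaccharide i.p., or PBS. Mice were sacrificed at intervals and serum was stored at −80 °C for ≤1 week. IL-1β and TNF-α were measured by ELISA at 450 nm with 570 nm correction, against a standard curve run with each assay (linear regression). Mean of three experiments ± SD.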

[15] = Downregulation of CDC25 expression in human Detroit 573 cells at by RT-PCR analysis; assay type: ADME, cell-based; in short: as §2
Mus musculus [16] = species: Mus musculus; assay: Immunostimulation activity in BALB/c mouse assessed as stimulation of peritoneal macrophages measured […] in presence of polymyxin B; assay type: functional, organism-based; in short: as §4
Mus musculus [17] = assay: Immunostimulation activity in BALB/c mouse assessed as production of […] in peripheral blood at 100 ug, ip by EIA; assay type: functional, organism-based; in short: as §5
[18] = Upregulation of CDC42 expression in human Detroit 573 cells at by RT-PCR analysis; assay type: ADME, cell-based; in short: as §2
ZR-75-1 [19] = assay: Upregulation of NF-kappaB expression in human ZR-75-1 cells at by RT-PCR analysis; assay type: functional, cell-based; in short: as §2

SMILES	Activity (Mus musculus [1])	Activity (Mus musculus [2])	Activity [3]	Activity (Mus musculus [4])	Activity (Mus musculus [5])	Activity [6]	Activity (Mus musculus [7])	Activity (ZR-75-1 [8])	Activity (ZR-75-1 [9])	Activity (ZR-75-1 [10])	Activity (Mus musculus [11])	Activity (Mus musculus [12])	Activity (Mus musculus [13])	Activity (Mus musculus [14])	Activity [15]	Activity (Mus musculus [16])	Activity (Mus musculus [17])	Activity [18]	Activity (ZR-75-1 [19])
OC[C@H]1O[C@@H](O[C@@H]2[C@@H](O)[C@H](O[C@@H]3[C@@H](O)[C@H](S[C@H]4[C@H](O)[C@@H](CO)OC(O)[C@@H]4O)O[C@H](CO)[C@H]3O)O[C@H](CO)[C@H]2O)[C@H](O)[C@@H](O)[C@@H]1O (stereo partly specified)	Active	Active	Non-toxic	Active	Active	Toxic	Active	Active	inactive	Active	Active	Active	Active	Active	Non-toxic	Active	Active	–	–
OC[C@H]1O[C@@H](O[C@@H]2[C@@H](O)[C@H](S[C@@H]3[C@@H](O)[C@H](S[C@H]4[C@H](O)[C@@H](CO)OC(O)[C@@H]4O)O[C@H](CO)[C@H]3O)O[C@H](CO)[C@H]2O)[C@H](O)[C@@H](O)[C@@H]1O (stereo partly specified)	Active	Active	Toxic	Active	Active	Toxic	Active	Active	–	–	Active	Active	Active	Active	–	Active	Active	Non-toxic	–
OC[C@H]1O[C@@H](O[C@@H]2[C@@H](O)[C@H](S[C@@H]3[C@@H](O)[C@H](O)O[C@H](CO)[C@H]3O)O[C@H](CO)[C@H]2O)[C@H](O)[C@@H](O)[C@@H]1O	Active	Active	Non-toxic	Active	Active	Toxic	Active	Active	inactive	–	Active	Active	Active	Active	Non-toxic	Active	Active	–	Active
OC[C@H]1O[C@@H](S[C@@H]2[C@@H](O)[C@H](S[C@H]3[C@H](O)[C@@H](CO)OC(O)[C@@H]3O)O[C@H](CO)[C@H]2O)[C@H](O)[C@@H](O)[C@@H]1O (stereo partly specified)	Active	–	–	Active	Active	Toxic	Active	Active	inactive	–	–	Active	Active	–	Non-toxic	Active	–	Non-toxic	–
